# High-throughput results: PubChem, several laboratories
# TDP2 inh: TDP2 (human) inhibition, absorbance primary screen; O95551; 0.34% of 370,000 active; inhibition, % at 12.8 µM; recombinant TDP2, T5PNP hydrolysis, p-nitrophenol absorbance 415 nm; AID 720702;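 active = inhibition above the mean of all tested compounds plus 3 SD, set per campaign, cut at about 25% in these data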;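 note: 0% = DMSO with enzyme and 100% = buffer with substrate but no TDP2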
# Target sequence (O95551 whole entry, looked up): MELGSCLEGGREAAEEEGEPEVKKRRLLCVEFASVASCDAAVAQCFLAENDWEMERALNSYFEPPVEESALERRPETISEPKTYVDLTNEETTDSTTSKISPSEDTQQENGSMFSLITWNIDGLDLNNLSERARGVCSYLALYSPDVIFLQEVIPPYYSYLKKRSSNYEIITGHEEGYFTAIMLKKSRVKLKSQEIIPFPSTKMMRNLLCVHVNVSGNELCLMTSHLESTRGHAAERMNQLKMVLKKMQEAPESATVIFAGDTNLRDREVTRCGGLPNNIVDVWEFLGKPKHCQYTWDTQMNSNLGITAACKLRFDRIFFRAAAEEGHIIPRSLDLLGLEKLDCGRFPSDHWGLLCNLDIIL
#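 Read-out basis: percent inhibition. System: recombinant human TDP2. Buffer or medium: Mg2+-containing Tris-HCl buffer, pH 7.5. Repeats: single replicate. Timing: reaction 2 h, 37 °C. Benchmarks: high control without enzyme, low control DMSO plus TDP2. Probe or stimulus: 5 mM T5PNP. Doses: 12.8 µM only. Measured by: epi absorbance of p-nitrophenol freed from T5PNP by hydrolysis.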
# SUMO HTRF inh: SUMOylation inhibition | P63279 | HTRF SUMOylation assay, SAE1/SAE2 + UBC9, in vitro | inhibition, % at 35 µM | 0.36% of 290,000 active; in the data active = inhibition above about 50%, passing the limit was not always enough
# Target sequence (P63279 whole entry, looked up): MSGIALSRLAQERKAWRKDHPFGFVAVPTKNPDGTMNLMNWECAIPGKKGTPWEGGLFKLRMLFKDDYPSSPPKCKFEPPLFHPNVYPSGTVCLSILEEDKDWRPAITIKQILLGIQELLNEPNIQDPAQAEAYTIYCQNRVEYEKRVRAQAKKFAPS
# NSD2 inh: inhibitors of human histone methyltransferase NSD2 | NSD2 peptide methylation, AlphaScreen, 120 min | AID 743445 | inhibition, % at 12.5 µM | O96028 | 0.54% of 310,000 active; in the data active = inhibition above about 50%
# CTSL1 counter: counter-screen for PFM18AAP inhibitors: inhibitors of F. hepatica cathepsin L1. recombinant F. hepatica cathepsin L1, Z-Leu-Arg-MCA fluorescence. 0.49% of 300,000 active. inhibition, % at 5.96 µM;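 active = inhibition above the mean of all tested compounds plus 3 SD, set per screening campaign, cut at about 17% in these data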;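 note: 0% = plate median of test compound wells and 100% = 1 µM Z-Phe-Ala-diazomethylketone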
# TDP2 confirm: human TDP2 inhibition, confirmation. shares compounds with TDP2 inh. recombinant human TDP2, absorbance read-out. inhibition, % at 12.8 µM. 22% of 1,100 active. AID 743263; in the data active = inhibition above about 25%;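 note: 0% = vehicle with enzyme and 100% = no enzyme buffer only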
# * marks the source's active call; other numbers are inactive results; · = no result shown. Hits are enriched below; roughly 1.2% of the tested compounds scored in any of these assays.
SMILES,TDP2 inh,SUMO HTRF inh,NSD2 inh,CTSL1 counter,TDP2 confirm
NC(=O)C1CCCN(CC(O)COCc2ccc(Cl)cc2)C1 (configuration not stated),28*,17,-1,0,2
CCN1CCN(C2=C(NS(=O)(=O)c3ccc(C)cc3)C(=O)c3ccccc3C2=O)CC1,25*,6,51*,4,13
Cc1cc(C)nc(NC(=O)/C=C/c2ccc(Cl)cc2Cl)c1,-2,-30,1,19*,·
CC1(C(=O)NS(=O)(=O)c2ccc(Cl)s2)CCN1C(=O)c1ccc(C2CCCCC2)cc1 (configuration not stated),6,·,0,·,·
CCCNC(=O)c1ccc2c(=O)c(O)c(-c3ccc(C)cc3)[nH]c2c1,-1,42,·,2,·
C#CCOCCOCCOCCNc1nc(N2CCN(C(=O)CCCCCCCCCCNC(=O)Cn3cc(CCCCCN)nn3)CC2)nc(N2CCN(C(=O)CCCCCCCCCCNC(=O)[C@H]([C@@H](C)CC)n3cc(CCCCCN)nn3)CC2)n1,·,·,·,7,·
Cc1ccccc1OCCC(=O)OCC(=O)c1c(N)n(CC(C)C)c(=O)n(C)c1=O,29*,-9,-4,-7,6
CC(=O)Nc1ccc(CN2CCCN(C)CC2)cc1,27*,22,·,-1,-2
C=C1CCC[C@]2(C)C[C@H]3OC(=O)C(CNCCN(CC)CC)[C@H]3CC12 (some centres not stated),34*,2,13,-7,-4
O=S(=O)(N/N=C/c1ccccc1F)c1ccccc1,2,15,-4,0,·
O=C1S/C(=C/c2ccc(N3CCOCC3)o2)C(=O)N1Cc1ccc(F)cc1,-19,20,0,4,·
CCOC(=O)N1CCN(C(=O)c2ccc(Cl)c(S(=O)(=O)N3CCOCC3)c2)CC1,-7,-7,1,-1,·
O=C(CNC(=O)c1ccccc1)OCc1cc(=O)n2cc(Br)ccc2n1,-10,-11,0,5,·
CCN1CCN(CC(=O)Nc2ccc(C(C)=O)cc2)CC1,38*,2,4,1,-3
Cc1nnc(N/N=C/c2cc([N+](=O)[O-])c(N3CCC(C)CC3)cc2N2CCC(C)CC2)n1N,53*,-13,-4,2,-14
COC(=O)C1=C(C)N(C)C(=NCc2cc(OC)c(OC)c(OC)c2)NC1c1ccc(C(F)(F)F)cc1 (configuration not stated),-5,·,·,·,·
O=C(Nc1c(-c2ccc3c(c2)OCO3)[nH][nH]c1=O)c1ccccc1,68*,·,·,·,71*
Cc1ccc(S(=O)(=O)N2CCC(C(=O)NCCCN3CCOCC3)CC2)cc1C,30*,·,-1,-1,5
CCOC(=O)c1c(C)oc2c1c(C=NCC1CCCO1)c(O)c1ccccc12 (configuration not stated),29*,34,99*,·,11
O=C(CCn1c(=O)oc2ccc(Cl)cc21)N1CCN(c2ccccc2)CC1,25*,4,1,1,-1
COC(=O)C1=C(C)N(Cc2ccc(C(F)(F)F)cc2)C(=NCc2ccc(C(F)(F)F)cc2)NC1c1ccccc1C(F)(F)F (configuration not stated),-2,·,-1,·,·
Cc1cc(CNC[C@H]2O[C@@H](n3cnc4c(N)ncnc43)[C@H](O)[C@@H]2O)no1,7,·,·,·,·
COc1cc([C@H]2OC[C@H]3[C@@H]2CO[C@@H]3c2ccc(O[C@H]3O[C@H](CO)[C@@H](O)[C@H](O)[C@H]3O)c(OC)c2)ccc1O[C@@H]1O[C@H](CO)[C@@H](O)[C@H](O)[C@H]1O,-7,·,·,·,·
CCC(=O)NC(c1cccs1)c1cc([N+](=O)[O-])c2cccnc2c1OC (configuration not stated),70*,·,·,·,18
O=C(c1ccco1)N1CCN(C(=O)c2ccco2)CC1,-4,·,0,·,·
SMILES,TDP2 inh,SUMO HTRF inh,NSD2 inh,CTSL1 counter,TDP2 confirm
CCCNC(=O)c1ccc2c(=O)c(O)c(-c3ccsc3)[nH]c2c1,·,53*,·,1,·
COc1ccc(F)cc1S(=O)(=O)NCc1cc(=O)n(C)c(=O)n1C,25*,5,5,-1,4
N#CCCn1cc(C(=O)N2CCCCC2)c(-c2ccc([N+](=O)[O-])cc2)n1,-2,-1,-4,-3,·
COc1cc(CCC(=O)Nc2nccs2)cc(OC)c1OC,29*,2,-4,-4,-5
Cc1cccc(NC(=O)C2C3C=CC4(O3)C2C(=O)N(CCCN2CCCC2)C4C(=O)NC2CCCC(C)C2C)c1 (configuration not stated),4,15,3,-5,·
Cc1ccc(C(=O)c2c(C)oc3c2C(=O)C(=O)c2ccccc2-3)cc1,·,92*,14,-6,·
COc1cc(/C=N/NC(=O)Cc2nnc(NC(=O)c3ccccc3)s2)ccc1O,29*,31,-1,0,3
CC(C)(C)C1CCN2CCC[C@](c3ccccc3)(C1)C2OCCCO (some centres not stated),-4,·,·,·,·
O=C1OC(Nc2ncccn2)c2ccccc21 (configuration not stated),1,20,-6,-3,·
CCNC(=O)Nc1ccc2c(c1)C(=O)N(C)[C@H]1CC[C@H](CC(=O)N[C@H](C)c3ccccc3)O[C@@H]1CO2,3,·,·,·,·
CCN(CC)CCCN1C(=O)C2C(C(=O)Nc3ccc(C(C)C)cc3)C3C=CC2(O3)C1C(=O)NC1CCCCC1 (configuration not stated),27*,1,5,3,-2
O=C(CN1CCOCC1)Nc1ccccc1Sc1ccccc1,8,-8,-2,1,·
CN1CCN(S(=O)(=O)c2ccc(NC(=O)c3ccccc3Cl)cc2)CC1,0,11,0,-1,·
Cc1cccc(N2CCN(C(=O)c3ccc4nc[nH]c4c3)CC2)c1C,-5,-11,-4,-4,·
O=C(/C=C/c1ccccc1Cl)NC1CCCCC1,11,5,-2,1,·
CN1c2ccccc2C(C)(C)C12C=Nc1c(cc(N3CCOCC3)c3ccccc13)O2 (configuration not stated),53*,73,1,·,12
COc1ccc(CCn2c(O)cc3nn(-c4nc5ccccc5s4)c(=O)c-3c2C)cc1,-1,63*,3,0,·
O=C(c1nc2ccccn2c1CNCCCn1cccn1)N1CCCC1,28*,-5,-4,-3,-8
CCOC(=O)C1=C(CSc2nc(C)cc(C)c2C#N)OC(N)=C(C#N)C1c1cccs1 (configuration not stated),·,22,·,22*,·
CCn1nc([N+](=O)[O-])c(C(C#N)c2nc3ccccc3n2C)c(Cl)c1=O (configuration not stated),4,5,22,-4,·
N#CCCn1cc(/C=N/NC(N)=S)c(-c2ccc(-c3ccccc3)cc2)n1,3,0,1,29*,·
Cc1nc2cc(NC(=O)N(C)c3ccc4ccccc4c3)ccc2o1,44*,18,2,-1,-5
O=S(=O)(Nc1ccc(C(O)(C(F)(F)F)C(F)(F)F)cc1)c1ccc(S(=O)(=O)c2ccccc2)s1,·,·,3,·,·
CCN(c1ccccc1)c1nc(=O)c2cccnc2s1,1,9,-3,-4,·
